Test results taken from ChEMBL document CHEMBL1136710, “Phenylbutyrates as potent, orally bioavailable vitronectin receptor (integrin alphavbeta3) antagonists” (Bioorg Med Chem Lett, 2003).

Assays:
Integrin alpha-V/beta-5 = Integrin alpha-V/beta-5 (Homo sapiens, UniProt P06756+P18084); experiment: Binding affinity for alphaV-beta5 vitronectin receptor; format: protein-complex assay
Method in brief: (§1)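 Competitive radioligand binding to isolated human integrin, αvβ3 or αvβ5, with 3H-SK&F-107260 as the displaced ligand; Ki values are means of two to three separate experiments.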

[1] = Half life period in rat; format: ADME, organism-based; conditions: in vivo
Method in brief: (§2)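 Rats (three per compound) dosed iv and po; plasma concentration–time data analysed non-compartmentally for half-life and clearance; oral bioavailability calculated from dose-normalized iv and po AUC (area under plasma concentration–time curve).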

[2] = Plasma clearance in rat; format: ADME, organism-based; conditions: read-out: Clp; method in brief: as §2
Integrin alpha-V/beta-3 [3] = target: T1, Integrin alpha-V/beta-3 (Homo sapiens, UniProt P05106+P06756); experiment: Binding affinity for alphaV-beta3 vitronectin receptor; format: protein-complex assay; method in brief: as §1
[4] = Oral bioavailability in rat; format: ADME, organism-based; conditions: in vivo; method in brief: as §2
Integrin alpha-V/beta-3 [5] = target: T1, Integrin alpha-V/beta-3; experiment: Binding affinity for alphav/beta 3 vitronectin receptor in HEK cells; format: cell-based, HEK293
Method in brief: (§3)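 Cell-based αvβ3 assay: HEK 293 cells transfected with human αvβ3; inhibition of adhesion to purified human vitronectin measured; IC50 values are means of two experiments, each in triplicate, run with an internal standard.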

Integrin alpha-V/beta-3 [6] = target: T1, Integrin alpha-V/beta-3; experiment: Inhibition of HEK 293 cell adhesion to vitronectin by human alphaV-beta3 integrin; format: cell-based, HEK293; method in brief: as §3
[7] = target: Integrin alpha-IIb/beta-3 (Homo sapiens, UniProt P05106+P08514); experiment: Binding affinity for alphaIIb-beta3 vitronectin receptor; format: protein-complex assay
Homo sapiens = species on record: Homo sapiens; experiment: Compound was tested for the inhibition of human vascular smooth muscle cell migration; format: functional

T1 sequence (P05106 27-788 limits assumed): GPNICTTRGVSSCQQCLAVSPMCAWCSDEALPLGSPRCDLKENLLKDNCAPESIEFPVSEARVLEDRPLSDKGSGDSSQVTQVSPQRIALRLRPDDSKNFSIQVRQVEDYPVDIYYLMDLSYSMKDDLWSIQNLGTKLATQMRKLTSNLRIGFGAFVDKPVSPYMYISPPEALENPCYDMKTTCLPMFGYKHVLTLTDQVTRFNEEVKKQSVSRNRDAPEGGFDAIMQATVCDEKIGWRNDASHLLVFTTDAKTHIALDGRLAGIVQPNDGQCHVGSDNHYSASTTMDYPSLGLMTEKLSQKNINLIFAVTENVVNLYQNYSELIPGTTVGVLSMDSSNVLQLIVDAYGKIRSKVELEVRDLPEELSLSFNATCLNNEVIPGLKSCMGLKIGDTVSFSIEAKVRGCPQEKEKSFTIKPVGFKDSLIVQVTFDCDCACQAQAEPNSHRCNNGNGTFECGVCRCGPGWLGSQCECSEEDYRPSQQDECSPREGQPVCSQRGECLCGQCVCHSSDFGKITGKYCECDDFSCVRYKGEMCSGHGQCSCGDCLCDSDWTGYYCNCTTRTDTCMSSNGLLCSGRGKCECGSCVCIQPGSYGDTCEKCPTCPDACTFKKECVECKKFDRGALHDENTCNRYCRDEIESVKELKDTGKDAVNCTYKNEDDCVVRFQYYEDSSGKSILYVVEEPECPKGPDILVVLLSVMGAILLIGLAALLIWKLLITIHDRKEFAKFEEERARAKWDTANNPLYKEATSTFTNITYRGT
T1 sequence (P06756 31-889 limits assumed): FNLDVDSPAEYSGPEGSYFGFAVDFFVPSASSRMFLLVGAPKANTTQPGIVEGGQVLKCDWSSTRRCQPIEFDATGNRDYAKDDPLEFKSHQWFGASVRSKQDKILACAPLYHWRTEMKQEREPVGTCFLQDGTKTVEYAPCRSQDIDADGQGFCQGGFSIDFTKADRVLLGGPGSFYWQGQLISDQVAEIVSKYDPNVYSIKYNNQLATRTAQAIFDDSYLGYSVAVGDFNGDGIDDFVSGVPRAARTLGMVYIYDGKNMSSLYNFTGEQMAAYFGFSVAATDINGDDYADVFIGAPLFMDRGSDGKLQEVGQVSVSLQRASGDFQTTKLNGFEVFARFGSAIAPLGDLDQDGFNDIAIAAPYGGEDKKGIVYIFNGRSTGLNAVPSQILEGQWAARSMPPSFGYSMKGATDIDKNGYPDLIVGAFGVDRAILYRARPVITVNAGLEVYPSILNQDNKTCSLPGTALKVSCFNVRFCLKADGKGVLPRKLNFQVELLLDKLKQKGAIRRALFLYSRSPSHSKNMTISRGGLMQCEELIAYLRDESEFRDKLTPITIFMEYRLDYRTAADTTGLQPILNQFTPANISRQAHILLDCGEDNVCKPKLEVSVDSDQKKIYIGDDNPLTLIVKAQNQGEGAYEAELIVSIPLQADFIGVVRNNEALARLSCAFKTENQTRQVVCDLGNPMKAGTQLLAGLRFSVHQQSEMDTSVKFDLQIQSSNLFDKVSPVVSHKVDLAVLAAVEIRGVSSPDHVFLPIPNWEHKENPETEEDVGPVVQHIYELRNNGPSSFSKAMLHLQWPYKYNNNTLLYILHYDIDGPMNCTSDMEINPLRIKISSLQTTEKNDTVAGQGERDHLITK
T1 sequence (P06756 891-1048 limits assumed): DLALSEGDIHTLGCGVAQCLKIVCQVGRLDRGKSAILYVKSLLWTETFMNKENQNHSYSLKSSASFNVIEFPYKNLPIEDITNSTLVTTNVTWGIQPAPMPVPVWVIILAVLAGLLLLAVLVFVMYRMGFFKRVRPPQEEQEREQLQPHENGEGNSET
Integrin alpha-V/beta-5, sequence (P06756 31-889 limits assumed): as the sequence (P06756 31-889 limits assumed) above
Integrin alpha-V/beta-5, sequence (P06756 891-1048 limits assumed): as the sequence (P06756 891-1048 limits assumed) above
Integrin alpha-V/beta-5, sequence (P18084 24-799 limits assumed): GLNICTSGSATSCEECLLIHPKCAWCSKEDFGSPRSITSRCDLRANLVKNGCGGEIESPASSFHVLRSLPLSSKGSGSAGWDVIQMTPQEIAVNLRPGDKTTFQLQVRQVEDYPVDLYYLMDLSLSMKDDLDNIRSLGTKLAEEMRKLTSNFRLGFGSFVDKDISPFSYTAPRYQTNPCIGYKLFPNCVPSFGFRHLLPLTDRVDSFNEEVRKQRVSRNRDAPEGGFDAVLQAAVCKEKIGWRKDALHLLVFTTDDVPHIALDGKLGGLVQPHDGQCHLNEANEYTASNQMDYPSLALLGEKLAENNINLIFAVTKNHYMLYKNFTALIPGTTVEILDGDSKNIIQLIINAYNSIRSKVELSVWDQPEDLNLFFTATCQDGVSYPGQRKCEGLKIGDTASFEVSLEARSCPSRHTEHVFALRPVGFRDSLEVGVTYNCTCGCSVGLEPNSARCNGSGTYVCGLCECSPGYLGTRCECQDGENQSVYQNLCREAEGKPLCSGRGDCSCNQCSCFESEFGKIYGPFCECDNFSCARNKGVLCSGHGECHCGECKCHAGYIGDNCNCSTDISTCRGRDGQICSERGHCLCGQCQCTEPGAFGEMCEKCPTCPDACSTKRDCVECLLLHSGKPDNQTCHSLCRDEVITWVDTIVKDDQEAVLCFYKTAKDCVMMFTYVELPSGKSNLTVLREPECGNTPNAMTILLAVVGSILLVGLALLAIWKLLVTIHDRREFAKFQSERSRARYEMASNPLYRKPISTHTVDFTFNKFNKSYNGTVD
Integrin alpha-IIb/beta-3, sequence (P05106 27-788 limits assumed): as the sequence (P05106 27-788 limits assumed) above
Integrin alpha-IIb/beta-3, sequence (P08514 32-887 limits assumed): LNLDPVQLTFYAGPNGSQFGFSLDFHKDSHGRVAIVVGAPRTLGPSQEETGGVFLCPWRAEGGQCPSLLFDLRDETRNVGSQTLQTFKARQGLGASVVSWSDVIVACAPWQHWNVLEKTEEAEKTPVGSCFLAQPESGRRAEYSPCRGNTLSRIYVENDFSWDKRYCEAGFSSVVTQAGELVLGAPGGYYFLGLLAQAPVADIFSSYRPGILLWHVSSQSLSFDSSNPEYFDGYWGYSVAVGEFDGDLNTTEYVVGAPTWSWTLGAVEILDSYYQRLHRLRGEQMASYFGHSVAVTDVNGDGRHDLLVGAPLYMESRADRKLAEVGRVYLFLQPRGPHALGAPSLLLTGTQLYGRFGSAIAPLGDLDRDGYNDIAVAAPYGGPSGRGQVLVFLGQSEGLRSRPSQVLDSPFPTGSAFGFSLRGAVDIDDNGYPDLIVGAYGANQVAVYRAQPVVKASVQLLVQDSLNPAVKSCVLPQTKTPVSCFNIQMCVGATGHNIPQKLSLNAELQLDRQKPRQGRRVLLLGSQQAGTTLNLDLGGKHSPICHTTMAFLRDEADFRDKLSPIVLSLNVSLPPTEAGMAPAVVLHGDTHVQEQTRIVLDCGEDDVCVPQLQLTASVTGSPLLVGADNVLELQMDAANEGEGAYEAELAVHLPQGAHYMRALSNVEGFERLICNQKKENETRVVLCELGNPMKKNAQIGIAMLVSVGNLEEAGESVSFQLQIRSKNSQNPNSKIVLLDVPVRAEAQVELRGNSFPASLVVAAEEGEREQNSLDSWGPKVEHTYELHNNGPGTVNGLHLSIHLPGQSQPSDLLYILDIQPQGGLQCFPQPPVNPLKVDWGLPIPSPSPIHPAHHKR
Integrin alpha-IIb/beta-3, sequence (P08514 891-1039 limits assumed): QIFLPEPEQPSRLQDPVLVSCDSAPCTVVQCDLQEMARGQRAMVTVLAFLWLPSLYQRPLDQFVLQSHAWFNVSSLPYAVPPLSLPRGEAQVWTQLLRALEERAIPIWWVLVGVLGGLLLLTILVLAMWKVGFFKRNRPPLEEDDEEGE

SMILES	Ki (Integrin alpha-V/beta-5) [nM]	half-life [1] [h]	clearance [2] [mL/min/kg]	Ki (Integrin alpha-V/beta-3 [3]) [nM]	bioavailability [4] [%]	IC50 (Integrin alpha-V/beta-3 [5]) [nM]	IC50 (Integrin alpha-V/beta-3 [6]) [nM]	Ki [7] [nM]	IC50 (Homo sapiens) [nM]
O=C(O)C[C@@H]1Cc2ccc(OCCCNc3ccccn3)cc2Cc2ccccc21	2.6								
O=C(O)C[C@H](Cc1ccc(OCCc2ccc3c(n2)NCCC3)cc1)c1ccccc1	2.5	1.58	6	2.5	100	30		36000	26
CNc1cccc(CCOc2ccc(C[C@@H](CC(=O)O)c3ccccc3)cc2)n1		5.17	4.9	7	100	330			
O=C(O)C[C@@H](Cc1ccc(OCCCNc2ccccn2)cc1)c1ccccc1				170					

Next, values leading:

Ki (Integrin alpha-V/beta-5) [nM]	half-life [1] [h]	clearance [2] [mL/min/kg]	Ki (Integrin alpha-V/beta-3 [3]) [nM]	bioavailability [4] [%]	IC50 (Integrin alpha-V/beta-3 [5]) [nM]	IC50 (Integrin alpha-V/beta-3 [6]) [nM]	Ki [7] [nM]	IC50 (Homo sapiens) [nM]	SMILES
	2.4	7.2	12	100	470				O=C(O)C[C@H](Cc1ccc(OCCCNc2ccccn2)cc1)c1ccccc1
6			32			500	> 10000		O=C(O)CC(Cc1ccc(OCCCNc2ccccn2)cc1)c1ccccc1 (centres undefined)
